Activity calls are given as the source filed them. The calls are words filed in the database; no cut-off is given here.
Assays:
Nucleic Acid [1] = experiment: Binding affinity to human fluorescent labeled oligonucleotide F21T telomeric G-quadruplex DNA assessed as change in melting temperature at 1 uM after 30 secs by FRET assay; format: nucleic-acid assay
Nucleic Acid [2] = experiment: Binding affinity to hairpin fluorescent labeled oligonucleotide F10T duplex DNA assessed as change in melting temperature at 1 uM after 30 secs by FRET assay
Nucleic Acid [3] = experiment: Binding affinity to human fluorescent labeled oligonucleotide F21T telomeric G-quadruplex DNA assessed as change in melting temperature at 1 uM by FRET assay in presence of duplex DNA competitor ds26; format: nucleic-acid assay
Nucleic Acid [4] = experiment: Binding affinity to human biotinylated telomeric HTG21 G-quadruplex DNA assessed as equilibrium dissociation constant by SPR assay; format: nucleic-acid assay
Procedure, shortened: (§1)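 Biotinylated HTG21 (d(GGG[TTAGGG]3)) or duplex DNA was folded in 50 mM Tris-HCl pH 7.2 with 100 mM KCl. About 1000 RU was captured on flow cells 1 and 2, with the third cell as blank. Six ligand concentrations from 0.15625 µM upward were injected for 150 s association and 300 s dissociation at 25 °C. KD came from global Langmuir fitting of the kinetics.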

Nucleic Acid [5] = experiment: Binding affinity to human biotinylated duplex DNA assessed as equilibrium dissociation constant upto 10 to 20 uM by SPR assay; format: nucleic-acid assay; procedure, shortened: as §1
[6] = biological target: Telomerase reverse transcriptase (Homo sapiens, UniProt O14746); experiment: Inhibition of human telomerase in cell free system after 1 min by TRAP-LIG assay; details: in the assay text read “after 20 mins” for “after 1 min”
Procedure, shortened: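 TRAP-LIG used 500 ng protein extract from exponentially growing MCF-7 cells to extend 0.1 µg TS primer. The buffer was 20 mM Tris-HCl pH 8.3, 68 mM KCl, 1.5 mM MgCl2, 1 mM EGTA and 0.05% Tween 20, with 125 µM dNTPs and BSA, plus ligand at various concentrations or none. After 20 min elongation and purification, products were amplified with ACX/TS primers and Taq for 35 cycles (94 °C 30 s, 61 °C 1 min, 72 °C 1 min).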

Nucleic Acid [7] = experiment: Binding affinity to human telomeric HTG21 G-quadruplex DNA after 6 hrs in presence of K+ ions by CD spectroscopy; format: nucleic-acid assay
Procedure, shortened: (§2)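 HTG21 in 10 mM Tris-HCl pH 7.2 with 100 mM KCl was titrated with ligand at 0–5 mol equiv. Samples were heated to 95 °C, cooled slowly to room temperature and held at 4 °C for at least 6 h. CD was scanned at 230–450 nm in a 4 mm quartz cuvette with 1 nm bandwidth, 1 nm steps and 0.5 s per point.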

Nucleic Acid [8] = experiment: Binding affinity to human telomeric HTG21 G-quadruplex DNA after 6 hrs by CD spectroscopy; format: nucleic-acid assay; procedure, shortened: as §2
HL-60 [9] = experiment: Cytotoxicity against human HL60 cells assessed as cell viability after 48 hrs by MTT assay; format: functional, cell-based; details: HL-60, 48 h
Procedure, shortened: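 HL60 cells were seeded at 1.0 × 10³ per well and exposed to a range of compound concentrations for 48 h at 37 °C in 5% CO2. MTT (5 mg/mL) was added for 4 h, formazan was dissolved in DMSO and OD was read at 570 nm. Each dose was run in triplicate, and IC50 was taken from mean OD versus concentration curves.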

HL-60 [10] = experiment: Cytotoxicity against human HL60 cells assessed as decrease in population doubling at 2.5 uM after 8 days; format: functional, cell-based
HL-60 [11] = experiment: Growth inhibition of human HL60 cells assessed as decrease in population doubling at 2.5 uM after 12 days; format: functional, cell-based
HL-60 [12] = experiment: Growth inhibition of human HL60 cells assessed as decrease in population doubling at 1.25 uM after 12 days; format: functional, cell-based
HL-60 [13] = experiment: Growth inhibition of human HL60 cells assessed as decrease in population doubling at 0.625 uM after 16 days; format: functional, cell-based
HL-60 [14] = experiment: Induction of senescence in human HL60 cells assessed enlarged cells measured every 4 days for 16 days by optical microscopy; format: functional, cell-based
Procedure, shortened: (§3)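 After 16 days of long-term HL60 culture with ligand renewed every 4 days (1.25 µM shown, versus 0.1% DMSO), cells were fixed in 2% formaldehyde/0.2% glutaraldehyde for 15 min at room temperature. They were washed with PBS and stained overnight at 37 °C with X-gal (1 mg/mL). SA-β-Gal and enlarged or flattened morphology were scored by optical microscopy.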

HL-60 [15] = experiment: Induction of senescence in human HL60 cells assessed flattened cells measured every 4 days for 16 days by optical microscopy; format: functional, cell-based; procedure, shortened: as §3
HL-60 [16] = experiment: Induction of senescence in human HL60 cells assessed as beta galactosidase activity at 1.25 uM measured every 4 days for 16 days; format: functional, cell-based; procedure, shortened: as §3
HL-60 [17] = experiment: Induction of telomere shortening in human HL60 cells at 1.25 uM after 16 days by telomeric restriction fragment length assay; format: functional
Procedure, shortened: (§4)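 HL60 cells were treated with ligand (0.625 or 1.25 µM) or 0.1% DMSO for 16 days. Genomic DNA was digested with HinfI/RsaI and run on a 0.8% agarose gel, then blotted to nylon and fixed at 120 °C for 20 min. The blot was hybridized with a DIG-labeled telomeric probe, bound with anti-DIG-alkaline phosphatase and detected by chemiluminescence.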

HL-60 [18] = experiment: Induction of telomere shortening in human HL60 cells at 0.625 uM after 16 days by telomeric restriction fragment length assay; format: functional, cell-based; procedure, shortened: as §4
Nucleic Acid [19] = experiment: Binding affinity to human oligonucleotide telomeric HT6 G-quadruplex DNA by NMR spectroscopy; format: nucleic-acid assay
Procedure, shortened: (§5)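 1H NMR titration at 400 MHz and 25 °C of 0.5 mM [d(TTAGGG)]4 in 90% H2O/10% D2O with 25 mM potassium phosphate (pH 7.0) and 150 mM KCl. Ligand:quadruplex ratios were 0, 0.25, 0.5, 1 and 2. Water was suppressed by Watergate. Shifts and broadening of DNA signals were followed. The oligonucleotide was HPLC-purified.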

Nucleic Acid [20] = experiment: Binding affinity to human oligonucleotide telomeric HT6 G-quadruplex DNA at 0.5:1 ligand to quadruplex ratio by NMR spectroscopy; format: nucleic-acid assay; procedure, shortened: as §5
Nucleic Acid [21] = experiment: Binding affinity to A3 site of human oligonucleotide telomeric HT6 G-quadruplex DNA by NMR spectroscopy; format: nucleic-acid assay; procedure, shortened: as §5
Nucleic Acid [22] = experiment: Binding affinity to G4 site of human oligonucleotide telomeric HT6 G-quadruplex DNA by NMR spectroscopy; format: nucleic-acid assay; procedure, shortened: as §5

Telomerase reverse transcriptase, sequence (O14746 whole entry): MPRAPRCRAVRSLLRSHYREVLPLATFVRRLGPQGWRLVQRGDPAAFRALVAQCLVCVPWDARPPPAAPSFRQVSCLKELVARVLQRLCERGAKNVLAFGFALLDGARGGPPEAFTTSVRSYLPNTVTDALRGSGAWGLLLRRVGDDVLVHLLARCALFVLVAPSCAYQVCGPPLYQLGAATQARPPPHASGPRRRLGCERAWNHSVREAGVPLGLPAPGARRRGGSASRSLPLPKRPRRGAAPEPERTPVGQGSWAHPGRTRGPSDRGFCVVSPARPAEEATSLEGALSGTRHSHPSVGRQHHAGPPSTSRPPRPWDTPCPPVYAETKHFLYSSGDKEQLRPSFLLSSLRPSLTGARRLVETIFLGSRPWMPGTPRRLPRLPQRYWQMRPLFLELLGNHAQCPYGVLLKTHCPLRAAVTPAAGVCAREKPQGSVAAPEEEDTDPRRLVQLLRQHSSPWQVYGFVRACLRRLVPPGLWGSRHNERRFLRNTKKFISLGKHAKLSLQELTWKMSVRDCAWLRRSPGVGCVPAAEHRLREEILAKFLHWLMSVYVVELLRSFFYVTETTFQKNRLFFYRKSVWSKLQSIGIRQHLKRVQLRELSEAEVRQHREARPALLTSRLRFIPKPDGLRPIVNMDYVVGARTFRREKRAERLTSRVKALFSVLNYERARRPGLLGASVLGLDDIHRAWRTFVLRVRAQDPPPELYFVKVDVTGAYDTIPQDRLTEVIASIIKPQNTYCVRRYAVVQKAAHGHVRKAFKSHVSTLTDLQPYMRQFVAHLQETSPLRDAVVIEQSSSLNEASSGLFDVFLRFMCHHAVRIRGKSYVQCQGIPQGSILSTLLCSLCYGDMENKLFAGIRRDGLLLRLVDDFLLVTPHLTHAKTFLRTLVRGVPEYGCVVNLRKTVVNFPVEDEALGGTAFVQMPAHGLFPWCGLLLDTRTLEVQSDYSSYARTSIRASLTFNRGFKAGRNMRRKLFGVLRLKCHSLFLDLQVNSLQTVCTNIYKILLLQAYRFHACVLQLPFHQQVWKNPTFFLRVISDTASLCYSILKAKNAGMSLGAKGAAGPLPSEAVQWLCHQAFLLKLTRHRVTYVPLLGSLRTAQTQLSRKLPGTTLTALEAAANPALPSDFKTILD

Row | ΔTm (Nucleic Acid [1]) [°C] | ΔTm (Nucleic Acid [2]) [°C] | Activity (Nucleic Acid [3]) | Structure (SMILES) | further results
1 | 13 | 0.3 | Active | CN(C)CCCNCC(=O)Nc1cc(Cl)ccc1-c1nc(NCCCN(C)C)c2ccccc2n1 | Kd (Nucleic Acid [4]): 0.337 µM; Activity (Nucleic Acid [5]): inactive
2 | 12.8 | 0.2 | – | CN(C)CCCNc1nc(-c2ccc(Cl)cc2NC(=O)CCN2CCCC2)nc2ccccc12 | –
3 | 10.1 | 0.3 | Active | CN(C)CCCNc1nc(-c2ccc(Cl)cc2NC(=O)CN2CCN(C)CC2)nc2ccccc12 | IC50 [6]: 29.3 µM; Activity (Nucleic Acid [7]): Active; Kd (Nucleic Acid [4]): 2.11 µM; Activity (Nucleic Acid [5]): inactive
4 | 14.4 | 0.1 | – | CCN(CC)CCC(=O)Nc1cc(Cl)ccc1-c1nc(NCCCN(C)C)c2ccccc2n1 | –
5 | 11.8 | 0.2 | – | CN(C)CCCNc1nc(-c2ccc(Cl)cc2NC(=O)CCN2CCCCC2)nc2ccccc12 | –
6 | 15.5 | 0.3 | Active | CN(C)CCCNc1nc(-c2ccc(Cl)cc2NC(=O)CCN2CCN(C)CC2)nc2ccccc12 | IC50 [6]: 7.4 µM; IC50 (HL-60 [9]): 9.6 µM; Activity (HL-60 [10]): Active; growth inhibition (GI) (HL-60 [11]): Active; growth inhibition (GI) (HL-60 [12]): Active; growth inhibition (GI) (HL-60 [13]): Active; Activity (HL-60 [14]): Active; Activity (HL-60 [15]): Active; Activity (HL-60 [16]): Active; Activity (HL-60 [17]): 1.2 kilobase; Activity (HL-60 [18]): Active; Kd (Nucleic Acid [4]): 0.314 µM; Activity (Nucleic Acid [5]): inactive; Activity (Nucleic Acid [8]): Active; Activity (Nucleic Acid [19]): Active; Activity (Nucleic Acid [20]): Active; Activity (Nucleic Acid [21]): Active; Activity (Nucleic Acid [22]): Active
7 | 4.5 | 0.1 | – | CCN(CC)CC(=O)Nc1cc(Cl)ccc1-c1nc(NCCCN(C)C)c2ccccc2n1 | –
8 | 5.4 | 0.2 | – | CN(C)CCCNc1nc(-c2ccc(Cl)cc2NC(=O)CN2CCCCC2)nc2ccccc12 | –
9 | 8.4 | 0.1 | Active | CN(C)CCCNc1nc(-c2ccc(Cl)cc2NC(=O)CCN2CCOCC2)nc2ccccc12 | –

The remaining lines, values behind:

Row | Structure (SMILES) | ΔTm (Nucleic Acid [1]) [°C] | ΔTm (Nucleic Acid [2]) [°C] | Activity (Nucleic Acid [3]) | further results
10 | CN(C)CCCNc1nc(-c2ccc(Cl)cc2NC(=O)CCCN2CCCCC2)nc2ccccc12 | 11.6 | 0.2 | – | –
11 | CN(C)CCCNc1nc(-c2ccc(Cl)cc2NC(=O)CNCCN2CCCCC2)nc2ccccc12 | 9.6 | 0.2 | – | –
12 | CN(C)CCCNc1nc(-c2ccc(Cl)cc2NC(=O)CCCN2CCOCC2)nc2ccccc12 | 9.8 | 0.1 | Active | –
13 | CN(C)CCCNc1c2ccccc2nc2c1[nH]c1ccccc12 | 9.9 | 5.5 | inactive | –
14 | CN(C)CCCNCCC(=O)Nc1cc(Cl)ccc1-c1nc(NCCCN(C)C)c2ccccc2n1 | – | – | – | Activity (Nucleic Acid [8]): Active
15 | CN(C)CCCNc1nc(-c2ccc(Cl)cc2NC(=O)CCCN2CCN(C)CC2)nc2ccccc12 | 14.7 | 0.4 | Active | IC50 [6]: 7.7 µM; Kd (Nucleic Acid [4]): 0.278 µM; Activity (Nucleic Acid [5]): inactive; Activity (Nucleic Acid [8]): Active
16 | CN(C)CCCNc1nc(-c2ccc(Cl)cc2NC(=O)CN2CCCC2)nc2ccccc12 | 7.4 | 0.1 | – | –
17 | CN(C)CCCNc1nc(-c2ccc(Cl)cc2NC(=O)CNCCN2CCCC2)nc2ccccc12 | 10.4 | 0.3 | – | –
18 | CN(C)CCCNc1nc(-c2ccc(Cl)cc2N)nc2ccccc12 | 0.7 | 0.3 | – | –
19 | CCN(CC)CCCNCC(=O)Nc1cc(Cl)ccc1-c1nc(NCCCN(C)C)c2ccccc2n1 | 12.3 | 0.2 | – | –
20 | CN(C)CCCNc1nc(-c2ccc(Cl)cc2NC(=O)CN2CCOCC2)nc2ccccc12 | 3.9 | 0 | Active | –

— ChEMBL document CHEMBL2203100, “Disubstituted quinazoline derivatives as a new type of highly selective ligands for telomeric G-quadruplex DNA” (Eur J Med Chem, 2012)
